Experimental data: ChEMBL document CHEMBL4334452, “Monosaccharide Analogues of Anticancer Peptide R-Lycosin-I: Role of Monosaccharide Conjugation in Complexation and the Potential of Lung Cancer Targeting and Therapy” (J Med Chem, 2019)
pIC50: −log10 of the molar value. Active and inactive are the calls of the source. No cut-off for these calls is given here. *1 amine or outer side, *2 acyl side, *3 side chain or, on linkers, in order; H or OH if unused. Where a SMILES comes first, the peptide text is derived from it. The star is where a group is joined. NH(CH2)3O(βDGlc) = OC[C@H]1O[C@@H](OCCCN*)[C@H](O)[C@@H](O)[C@@H]1O; Glutaryl = O=C(CCCC(=O)[*:2])[*:1]

Tests used:
[1] = system: A549; assay: Induction of mitochondrial membrane disruption in human A549 cells assessed as increase in cytochrome C level in cytoplasm at 15 uM measured after 24 hrs by immunofluorescence assay; assay type: functional, cell-based
Procedure, shortened: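 A549 cells given 15 µM peptide for 24 h, permeabilized 2 min with 0.5% Triton X-100 and blocked 30 min in 10% sheep serum/PBS. Anti-CytC (1:100) applied 2 h at RT, then fluorescent goat anti-mouse secondary (1:200) for 1 h. Confocal imaging; untreated cells served as control.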

[2] = system: A549; assay: Induction of apoptosis in human A549 cells assessed as appearance of surface bubbling at 15 uM measured after 24 hrs by scanning electron microscopic analysis; assay type: functional, cell-based
[3] = system: A549; assay: Induction of apoptosis in human A549 cells assessed as appearance of apoptotic bodies at 15 uM measured after 24 hrs by scanning electron microscopic analysis; assay type: functional, cell-based
[4] = system: HEK-293T; assay: Cytotoxicity against HEK293T cells assessed as reduction in cell viability measured after 24 hrs by CCK8 assay; assay type: cell-based, Homo sapiens; details: Homo sapiens, HEK-293T
Procedure, shortened: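 Cells (A549, H460, H1437, PC-3, HGC-27, MDA-MB-231, HEK-293T, L-02) seeded at about 2×10^3/well and grown overnight. Treated 24 h with a peptide concentration series in serum-free medium. Viability by CCK-8; IC50 taken as 50% inhibition versus untreated cells. Average of three experiments, each in triplicate.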

[5] = system: A549; assay: Induction of apoptosis in human A549 cells assessed as viable cells at 8 uM measured after 4 hrs by Annexin V-FITC/propidium iodide staining-based flow cytometry (reference value: 95.4%); assay type: functional; details: A549, 4 h, read-out: Activity
Procedure, shortened: (§1)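 A549 cells grown 24 h, trypsinized, then resuspended in medium with 8 µM peptide for 4 h at 37 °C. Cells washed with cold PBS, stained with Annexin V-FITC/PI, and analysed by flow cytometry.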

[6] = system: A549; assay: Induction of apoptosis in human A549 cells assessed as necrotic cells at 8 uM measured after 4 hrs by Annexin V-FITC/propidium iodide staining-based flow cytometry (reference value: 0.51%); assay type: functional; procedure, shortened: as §1
[7] = system: A549; assay: Induction of morphological changes in human A549 cells assessed as disruption of cell membrane at 15 uM measured after 24 hrs by scanning electron microscopic analysis; assay type: functional, cell-based
Procedure, shortened: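 A549 cells pre-seeded on mica sheets for 24 h at 37°C, then exposed to 15 μM peptide for 24 h at 37°C. Cells were PBS-washed twice, fixed in 4% paraformaldehyde for 15 min, dehydrated through graded ethanol and imaged by SEM at 15 kV. Untreated cells served as control.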

[8] = system: A549; assay: Induction of morphological changes in 3D spheroids of human A549 cells assessed as cell shrinkage at 30 uM treated every 2 days for 6 days measured every 3 days during compound dosing by microscopic analysis; assay type: functional, cell-based
Procedure, shortened: (§2)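 A549 3D spheroids, one per well, in 10% medium with peptide at 30 µM final. Dosed at day 0, then re-added at days 2 and 4, for 6 days total. Spheroids washed thrice, then imaged and sized at days 0, 3 and 6. Viability read by CCK-8.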

[9] = system: A549; assay: Induction of morphological changes in 3D spheroids of human A549 cells assessed as dissociation of 3D structure at 30 uM treated every 2 days for 6 days measured every 3 days during compound dosing by microscopic analysis; assay type: functional, cell-based; procedure, shortened: as §2
[10] = molecular target: T1, Solute carrier family 2, facilitated glucose transporter member 1 (Homo sapiens) (UniProt P11166); assay: Binding affinity to GLUT1 in 3D spheroids of human A549 cells assessed as cytotoxicity by measuring reduction in cell viability at 30 uM treated every 2 days for 6 days by CCK8 assay; assay type: cell-based; procedure, shortened: as §2
T1 sequence (whole entry): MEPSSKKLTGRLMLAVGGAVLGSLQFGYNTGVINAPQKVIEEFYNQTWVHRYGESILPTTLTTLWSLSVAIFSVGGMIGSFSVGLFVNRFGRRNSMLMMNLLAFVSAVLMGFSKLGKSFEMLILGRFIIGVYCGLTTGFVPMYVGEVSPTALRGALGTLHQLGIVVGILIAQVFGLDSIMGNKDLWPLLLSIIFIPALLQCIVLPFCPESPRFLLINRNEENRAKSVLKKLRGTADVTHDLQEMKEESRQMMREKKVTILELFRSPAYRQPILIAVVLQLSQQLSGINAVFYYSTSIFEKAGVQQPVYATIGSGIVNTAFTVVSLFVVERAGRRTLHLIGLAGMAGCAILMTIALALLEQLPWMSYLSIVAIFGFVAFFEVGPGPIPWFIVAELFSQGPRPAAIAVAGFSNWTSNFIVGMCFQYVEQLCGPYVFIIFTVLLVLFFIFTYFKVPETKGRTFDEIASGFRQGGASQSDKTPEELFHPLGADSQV

[11] = Drug uptake in spleen of Balb/c nu/nu mouse xenografted with human A549 cells expressing luciferase gene at 3 mg/kg administered intratumorally measured after 6 hrs by fluorescence assay; assay type: ADME, organism-based; details: in vivo, other
[12] = system: A549; assay: Antitumor activity against human A549 cells expressing luciferase gene xenografted in Balb/c nu/nu mouse assessed as tumor growth inhibition at 9 mg/kg, ip administered every 2 days for seven times measured on day 14 by bioluminescent imaging analysis; assay type: functional, organism-based
Procedure, shortened: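 Male BALB/c nu/nu mice, 4-6 weeks old, carrying subcutaneous A549-luciferase xenografts in the right back. Dosing started when tumors reached 100-200 mm³ (day 0), five per group. Peptide was given at 9 mg/kg i.p. in 200 µL every other day for 7 doses; PBS served as control. Bioluminescent imaging on day 14; tumor size and body weight tracked. Tumors fixed in paraformaldehyde, paraffin-sectioned, TUNEL-stained.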

[13] = Toxicity in Balb/c nu/nu mouse xenografted with human A549 cells expressing luciferase gene assessed as effect on heart at 9 mg/kg, ip administered every 2 days for seven times measured on day 14 by H and E staining based assay; assay type: organism-based; details: in vivo, 48 h
Procedure, shortened: (§3)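 Male BALB/c nu/nu mice bearing subcutaneous A549-luciferase xenografts received 9 mg/kg peptide i.p. (200 µL) every other day for seven doses, with a PBS control group of five. Heart, liver and kidney were fixed in 10% paraformaldehyde, sectioned and stained with H&E for histology.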

[14] = Toxicity in Balb/c nu/nu mouse xenografted with human A549 cells expressing luciferase gene assessed as effect on kidney at 9 mg/kg, ip administered every 2 days for seven times measured on day 14 by H and E staining based assay; assay type: organism-based; details: in vivo, 48 h; procedure, shortened: as §3
[15] = Stability of the compound in serum (unknown origin) measured up to 48 hrs; assay type: ADME, cell-free
[16] = molecular target: T1, Solute carrier family 2, facilitated glucose transporter member 1 (Homo sapiens); assay: Binding affinity to GLUT1 in human A549 cells assessed as cytotoxicity by measuring reduction in cell viability at 12.5 uM measured after 2 hrs in presence of GLUT1 inhibitor STF-31 by CCK8 assay; assay type: cell-based
Procedure, shortened: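 A549 cells at 2×10^3/well, grown overnight, then preincubated 4 h in F12K/10% FBS with or without STF-31 (1 µM final). […] Incubated a further 2 h at 37 °C; viability by CCK-8.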

[17] = molecular target: T1, Solute carrier family 2, facilitated glucose transporter member 1 (Homo sapiens); assay: Binding affinity to GLUT1 in human A549 cells assessed as cytotoxicity by measuring reduction in cell viability at 40 umol/L measured up to 24 hrs in presence of 10% serum by CCK8 assay; assay type: cell-based

Structure (SMILES)	Activity [1]	Activity [2]	Activity [3]	pIC50 [4]	viability at 8 µM [5] [%]	Activity [6] [%]	Activity [7]	Activity [8]	Activity [9]	Activity [10]	Drug uptake [11]	TGI [12]	Activity [13]	Activity [14]	Stability [15]	Activity [16]	Activity [17]
CC[C@H](C)[C@H](NC(=O)[C@H](Cc1ccccc1)NC(=O)[C@H](CCCNC(=N)N)NC(=O)[C@H](C)NC(=O)[C@@H](NC(=O)[C@H](CO)NC(=O)[C@H](CCCNC(=N)N)NC(=O)[C@H](CCSC)NC(=O)[C@H](C)NC(=O)[C@H](CCCNC(=N)N)NC(=O)[C@H](Cc1ccccc1)NC(=O)[C@H](Cc1c[nH]c2ccccc12)NC(=O)CNC(=O)[C@H](CCCNC(=N)N)NC(=O)CCCC(=O)NCCCO[C@@H]1O[C@H](CO)[C@@H](O)[C@H](O)[C@H]1O)[C@@H](C)CC)C(=O)N[C@@H](C)C(=O)N[C@@H](CCCNC(=N)N)C(=O)N[C@@H](CCC(=O)O)C(=O)N[C@@H](CCCNC(=N)N)C(=O)N[C@@H](CC(C)C)C(=O)N[C@@H](CCCNC(=N)N)C(=O)N[C@@H](CCC(=O)O)C(=O)N[C@@H](Cc1cnc[nH]1)C(=O)N[C@@H](CC(C)C)C(=O)O ({NH(CH2)3O(βDGlc)-Glutaryl}-RGWFRAMRSIARFIARERLREHL-OH)	Active	Active	Active	4.43	59.8	0.57	Active	Active	Active	Active	Active	Active	Non-Toxic	Non-Toxic	Stable		
CC[C@H](C)[C@H](NC(=O)[C@H](Cc1ccccc1)NC(=O)[C@H](CCCNC(=N)N)NC(=O)[C@H](C)NC(=O)[C@@H](NC(=O)[C@H](CO)NC(=O)[C@H](CCCNC(=N)N)NC(=O)[C@H](CCSC)NC(=O)[C@H](C)NC(=O)[C@H](CCCNC(=N)N)NC(=O)[C@H](Cc1ccccc1)NC(=O)[C@H](Cc1c[nH]c2ccccc12)NC(=O)CNC(=O)[C@@H](N)CCCNC(=N)N)[C@@H](C)CC)C(=O)N[C@@H](C)C(=O)N[C@@H](CCCNC(=N)N)C(=O)N[C@@H](CCC(=O)O)C(=O)N[C@@H](CCCNC(=N)N)C(=O)N[C@@H](CC(C)C)C(=O)N[C@@H](CCCNC(=N)N)C(=O)N[C@@H](CCC(=O)O)C(=O)N[C@@H](Cc1cnc[nH]1)C(=O)N[C@@H](CC(C)C)C(=O)O (H-RGWFRAMRSIARFIARERLREHL-OH)	Active	Active	Active	4.59	88.8	0.75	Active	Active	Active	Active	Active	Active				Active	inactive
